From PubChem BioAssay
The list is not random: actives were taken first. Their share in the collection is about 3.1%.
PP1 inh – PP1-alpha phosphatase inhibitors, primary screen, counter-screen for PP5 inhibitor project, biochemical, fluorescence, OMFP substrate, single point; inhibition, % at 6.7 µM; Serine/threonine-protein phosphatase PP1-alpha catalytic subunit (Homo sapiens), P62136; purified PP1alpha; AID 2235, 2010; 320,000 compounds, 0.9% hits;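 active means inhibition above the mean inhibition of all tested compounds plus 3 SD, computed separately for each screening campaign, cut at about 15% in these data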
Myeloid diff 2 – induction of myeloid progenitor differentiation, primary screen, cell-based, flow cytometry, MLPCN library. ER-HoxA9 myeloid progenitors, lysozyme-GFP differentiation. calls only at 10 µM. 360,000 compounds, 1% hits. AID 624256, 2012;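 active means normalized GFP-positive differentiation at or above the plate's own cutoff, the solvent-only control mean plus 3 SD; inconclusive means no clear call, values can overlap the other calls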;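 further: cells exposed to compound for four days before flow analysis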
PP5 primary – PP5 phosphatase inhibitors, primary screen, biochemical, fluorescence | Serine/threonine-protein phosphatase 5 (Homo sapiens), P53041 | inhibition, % at 6.7 µM | purified PP5c, OMFP substrate fluorescence | 320,000 compounds, 0.18% hits;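 active means inhibition above the campaign's mean inhibition across all tested compounds plus 3 SD, cut at about 9.5% in these data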;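 further: 0% = DMSO only and 100% = 100 µM cantharidin control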
Target sequence (P53041 whole entry, looked up): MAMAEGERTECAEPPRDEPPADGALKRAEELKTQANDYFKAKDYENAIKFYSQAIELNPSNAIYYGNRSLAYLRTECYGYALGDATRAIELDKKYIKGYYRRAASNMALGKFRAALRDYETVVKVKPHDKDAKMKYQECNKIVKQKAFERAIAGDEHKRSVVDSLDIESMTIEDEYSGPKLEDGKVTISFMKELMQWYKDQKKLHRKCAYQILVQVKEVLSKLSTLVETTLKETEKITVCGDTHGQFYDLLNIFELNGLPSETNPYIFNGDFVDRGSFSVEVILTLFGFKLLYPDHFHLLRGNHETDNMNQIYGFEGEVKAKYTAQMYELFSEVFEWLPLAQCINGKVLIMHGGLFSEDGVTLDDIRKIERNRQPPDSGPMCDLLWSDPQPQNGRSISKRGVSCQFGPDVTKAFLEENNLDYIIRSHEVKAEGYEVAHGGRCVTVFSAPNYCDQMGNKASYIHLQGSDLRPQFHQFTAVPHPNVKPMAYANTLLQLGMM
Fh CTSL1 inh – Fasciola hepatica cathepsin L1 inhibitors, primary screen, counter-screen for PFM18AAP inhibitor project, biochemical, QFRET, fluorogenic peptide substrate; recombinant F. hepatica cathepsin L1, Z-Leu-Arg-MCA fluorescence; inhibition, % at 5.96 µM; 300,000 compounds, 0.49% hits; AID 1906, 2009;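 active means inhibition above the mean of all tested compounds plus 3 SD, set per screening campaign, cut at about 17% in these data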;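 further: 0% = plate median of test compound wells and 100% = 1 µM Z-Phe-Ala-diazomethylketone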
NadD block – inhibitors of S. aureus NadD, primary screen, biochemical, colorimetric, uHTS; Nicotinate-nucleotide adenylyltransferase NadD (Staphylococcus aureus N315); inhibition, % at 20 µM; AID 602399, 2012; 360,000 compounds, 0.78% hits; purified NadD enzyme, colorimetric absorbance read-out; in the data active means inhibition above about 26%
HCV core dimer – inhibitors of HCV core protein dimerization, primary screen, biochemical, TR-FRET, high-throughput; AID 1899, 2009; TR-FRET GST/Flag-core106 dimerization, 1536-well; 300,000 compounds, 0.33% hits; inhibition, % at 5 µM;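 active means inhibition above the mean of all tested compounds plus 3 SD, set per screening campaign, cut at about 45% in these data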
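test system = GST/Flag-tagged HCV core106 proteins | probe or stimulus = Eu donor and XL665 acceptor anti-tag antibodies | times = compound-protein-antibody incubation 4 h at 22.5 °C | signal = TR-FRET, excitation 340 nm, emission 617 and 671 nm | measure = percent inhibition of core106 dimerization signal | controls = wells lacking GST-core106 and wells with excess unlabelled core106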
PP1 inh confirm – PP1 phosphatase inhibitors, confirmation, biochemical, fluorescence, OMFP substrate, triplicate. shares compounds with PP1 inh. purified PP1alpha. inhibition, % at 6.7 µM. 1,900 compounds, 52% hits. AID 2358, 2010;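 active means mean PP1 inhibition above a set limit taken from the earlier primary screen, cut at about 15% in these data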
PP5 inh counter – PP5 phosphatase inhibition by PP1 hits, confirmation, counter-screen for PP1 inhibitor project, biochemical, fluorescence, triplicate | shares compounds with PP1 inh | purified PP5c, OMFP fluorescence | inhibition, % at 6.7 µM | 1,900 compounds, 4% hits | AID 2360, 2010;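 active means mean PP5 inhibition over triplicate wells above about 9.5% taken from the earlier PP1 screen, limit read from the data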
Starred values were filed as active, the others as inactive.

For COc1cc(OC)c(C(=O)OCC(=O)N2CCN(S(=O)(=O)c3ccc(C)cc3C)CC2)cc1OC the results were Myeloid diff 2 inactive and NadD block -1.3.
Screening Cc1ccc(S(=O)(=O)n2ccc3c(OCCOCCSCC(NC(=O)OC(C)(C)C)C(=O)O)cccc32)cc1 (stereo not given) returned PP1 inh 20.7*, Myeloid diff 2 inactive, PP5 primary 5.7, Fh CTSL1 inh 4.9, NadD block -2.6, HCV core dimer 8.5, PP1 inh confirm 9.3 and PP5 inh counter 3.7.
COc1ccc(Nc2nnc(SC(C(=O)Nc3cc(C)ccc3C)c3ccccc3)s2)cc1 (stereo not given) was read as PP1 inh -0.2, Myeloid diff 2 inactive, PP5 primary 1.5, Fh CTSL1 inh -1.0, NadD block 22.6 and HCV core dimer 33.0.
CSCCC(NC(=O)C1CCC(C)CC1)C(=O)O (stereo not given) was read as PP1 inh -0.1, Myeloid diff 2 inactive, PP5 primary 1.3, Fh CTSL1 inh 1.2, NadD block 2.5 and HCV core dimer -2.2.
For Cc1sc(NC(=O)Cn2[nH]c(=O)c3ccccc3c2=O)nc1-c1ccccc1 the results were PP1 inh 28.6*, Myeloid diff 2 inactive, PP5 primary -0.4, Fh CTSL1 inh -1.4, NadD block 26.2, HCV core dimer 49.3*, PP1 inh confirm 27.4* and PP5 inh counter -1.8.
For COc1ccc(CN2C(=O)C(C)Nc3ncnc(N4CCOCC4)c32)cc1 (stereo not given) the results were Myeloid diff 2 inactive and NadD block -0.5.
Screening COc1ccc(NC(=O)c2cc(-c3ccncc3)nc3ccc(Br)cc23)cc1OC returned PP1 inh 18.3*, Myeloid diff 2 inactive, PP5 primary 1.5, Fh CTSL1 inh 6.6, NadD block -1.9, HCV core dimer -10.7, PP1 inh confirm 23.5* and PP5 inh counter -0.1.
O=C1CC(=O)N(CCNc2ncc(C(F)(F)F)cc2Cl)C(=O)N1 was read as PP1 inh 28.7*, Myeloid diff 2 inactive, PP5 primary 2.7, Fh CTSL1 inh -1.8, NadD block 2.0, HCV core dimer -6.1, PP1 inh confirm -2.5 and PP5 inh counter -1.1.
For COCCNC(=O)C1CCCN(C(=O)c2nc(C)oc2C)CC1 (stereo not given) the results were Myeloid diff 2 inactive and NadD block 3.5.
`CC1(c2ccccc2Br)NC(=O)N(CC(=O)N2CCc3ccccc3C2)C1=O` (stereo not given) gave Myeloid diff 2 inactive and NadD block -4.2.
`O=C(c1ccc(Cn2c(=S)[nH]c3ccc(N4CCOCC4)cc3c2=O)cc1)N1CCN(c2ccc(F)cc2)CC1` gave PP1 inh 17.6*, Myeloid diff 2 inactive, PP5 primary 5.3, Fh CTSL1 inh -0.8, NadD block 19.7, HCV core dimer 24.3, PP1 inh confirm 19.1* and PP5 inh counter -0.6.
`Cc1ccc(C2(C)NC(=O)N(CC(=O)Nc3nc(-c4ccccn4)cs3)C2=O)cc1` (stereo not given) gave PP1 inh 25.6*, Myeloid diff 2 inactive, PP5 primary 2.0, Fh CTSL1 inh 4.8, NadD block 7.2, HCV core dimer 0.4, PP1 inh confirm 42.9* and PP5 inh counter 4.7.
For Cc1[nH]c2ccccc2c1C(=O)C(C)OC(=O)C1CCC1 (stereo not given) the results were PP1 inh 28.4*, Myeloid diff 2 inactive, PP5 primary 4.7, Fh CTSL1 inh -0.9, NadD block -8.0, HCV core dimer -3.5, PP1 inh confirm 0.0 and PP5 inh counter -1.4.
Cc1ccccc1C(=O)NC1CCN(Cc2ccccc2)CC1 was read as PP1 inh 3.8, Myeloid diff 2 inactive, PP5 primary -0.2, Fh CTSL1 inh 2.8, NadD block -3.5 and HCV core dimer 3.9.
O=C1C2CCCN2c2ccc(S(=O)(=O)N3CCOCC3)cc2N1Cc1ccccc1F (stereo not given) was read as PP1 inh 6.3, Myeloid diff 2 inactive, PP5 primary 1.1, Fh CTSL1 inh 2.3, NadD block 12.0 and HCV core dimer 42.6.
Screening COCCCn1c(=N)c(C(N)=S)cc2c(=O)n3cccc(C)c3nc21 returned PP1 inh 0.3, Myeloid diff 2 inactive, PP5 primary 0.3, Fh CTSL1 inh 4.8, NadD block 27.7 and HCV core dimer 6.6.
Screening CN(CCc1ccccc1)C(=O)c1cccc(NC(=O)Cc2cccc(NC(=O)C3CCN(C(=O)C4CCC4)CC3)c2)c1 returned Myeloid diff 2 inactive and NadD block 7.5.
`CCCOc1ccc(/C(O)=C2\C(=O)C(=O)N(c3ccccn3)C2c2ccccc2F)cc1C` (stereo not given) gave PP1 inh 23.6*, Myeloid diff 2 inactive, PP5 primary 0.7, Fh CTSL1 inh 4.1, NadD block 20.5, HCV core dimer 4.2, PP1 inh confirm 26.3* and PP5 inh counter 0.2.
CCN(C(=O)COc1ccccc1[N+](=O)[O-])C1CCS(=O)(=O)C1 (stereo not given) was read as PP1 inh 0.3, Myeloid diff 2 inactive, PP5 primary -0.8, Fh CTSL1 inh -0.8, NadD block -2.9 and HCV core dimer -2.0.
Cc1ccc2ccc(S(=O)(=O)NCc3ccco3)cc2c1 was read as PP1 inh 2.6, Myeloid diff 2 inactive, PP5 primary 3.3, Fh CTSL1 inh 0.3, NadD block 4.2 and HCV core dimer 13.7.
CCOC(=O)C1=CCN(S(=O)(=O)c2ccc(F)cc2)C1c1cccc(F)c1 (stereo not given) was read as Myeloid diff 2 inactive and NadD block -7.6.
Cc1ccc(C(=O)Nc2nnc(NC(=S)Nc3ccccc3)s2)cc1 was read as PP1 inh 21.3*, Myeloid diff 2 inactive, PP5 primary 3.3, Fh CTSL1 inh 1.2, NadD block 23.4, HCV core dimer 4.1, PP1 inh confirm 24.4* and PP5 inh counter 0.2.
